In article PMC3933949 (Bioorganic & medicinal chemistry, 2012):
Where “and” joins values, the source holds several entries; their conditions need not be identical. Equal values may be shown once.

Columns and labels:
[1] = molecular target: aromatase; settings: cited from earlier work; for aromatase inhibition of naturally occurring isoflavones (in words): literature background
[2] = molecular target: T1, recombinant human aromatase (CYP19) (Homo sapiens, UniProt P11511); assay: Fluorescence-based aromatase activity assay; format: biochemical; settings: for increase in inhibition potency compared to model compound 1a: ratio of aromatase IC50 values versus 1a; for aromatase inhibition (in words): recombinant human aromatase, fluorescence assay
T1 sequence (P11511 1-503): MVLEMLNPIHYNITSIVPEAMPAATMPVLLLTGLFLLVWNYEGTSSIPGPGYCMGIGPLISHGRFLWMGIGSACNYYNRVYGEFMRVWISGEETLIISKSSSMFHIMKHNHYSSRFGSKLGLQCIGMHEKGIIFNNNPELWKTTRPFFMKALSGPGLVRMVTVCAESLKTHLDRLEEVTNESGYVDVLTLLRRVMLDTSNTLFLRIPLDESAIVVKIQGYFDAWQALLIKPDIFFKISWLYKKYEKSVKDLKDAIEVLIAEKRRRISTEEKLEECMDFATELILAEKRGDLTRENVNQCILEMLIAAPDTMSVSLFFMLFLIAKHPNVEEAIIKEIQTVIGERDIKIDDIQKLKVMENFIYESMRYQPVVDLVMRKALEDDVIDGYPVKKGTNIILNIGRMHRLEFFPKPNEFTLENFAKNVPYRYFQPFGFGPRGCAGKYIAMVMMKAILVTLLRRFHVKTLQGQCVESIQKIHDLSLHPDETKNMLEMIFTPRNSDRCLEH
Procedure, shortened: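 Baculovirus/insect-cell-expressed human aromatase with P450 reductase; 3-fold serial dilutions from acetonitrile stocks, preincubated 10 min at 37 °C with NADPH-regenerating cofactor mix (pH 7.5). Enzyme/MFC solution (pH 7.4) was added, then 30 min at 37 °C, Tris stop, fluorescence ex 409/em 530 nm. Interfering compounds: DBF substrate, 2 h, NaOH stop.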

In the case of `O=C1c2ccccc2OCC1c1ccc(O)c(O)c1` (stereo not shown) [3′,4′-dihydroxyisoflavanone], the IC50 ([1]; aromatase, isoflavanone compounds, ref 20b) is given as 200 µM and ≥ 200 µM.
For `O=C1c2ccccc2OCC1c1ccc(Oc2ccccc2)cc1` (stereo not shown) [Compound 1h, 3-(4-Phenoxyphenyl)chroman-4-one], the “increase in inhibition potency compared to model compound 1a” value (from here on “increase in inhibition potency”) [2] was 12 fold.
For `O=C1c2ccccc2OCC1c1ccc(-c2ccccc2)cc1` (stereo not shown) [Compound 1i, 3-(Biphenyl-4-yl)chroman-4-one], the “aromatase inhibition (in words)” value [2] was “no significant inhibition”.
In the case of `O=C1c2ccccc2OCC1c1cc2ccccc2c2ccccc12` (stereo not shown) [Compound 1j, 3-(Phenanthren-9-yl)chroman-4-one], the “aromatase inhibition (in words)” value [2] is reported as “no significant inhibition”.
In the case of `COc1cc(OC)cc(C2COc3ccccc3C2=O)c1` (stereo not shown) [Compound 2g, 3-(3,5-Dimethoxyphenyl)chroman-4-one], the “increase in inhibition potency” value [2] is reported as “threefold”.
For `O=C1c2ccccc2OCC1c1ccsc1` (stereo not shown) [Compound 3a, 3-(Thiophen-3-yl)chroman-4-one], the “aromatase inhibition (in words)” value [2] was “did not exhibit a significant increase in potency”.
With `O=C1c2ccccc2OCC1c1cccnc1` (stereo not shown) [Compound 3b, 3-(Pyridin-3-yl)chroman-4-one] the “increase in inhibition potency” value [2] was “fivefold”.
For `O=C1c2cc(Cl)ccc2OCC1c1ccccc1` (stereo not shown) [Compound 4b, 6-Chloro-3-phenylchroman-4-one], the “aromatase inhibition (in words)” value [2] was “Enhanced inhibitory effects”.
For `CC(C)(C)c1ccc2c(c1)C(=O)C(c1ccccc1)CO2` (stereo not shown) [Compound 4d, 6-tert-Butyl-3-phenylchroman-4-one], the “aromatase inhibition (in words)” value [2] was “reduced the binding affinity”.
For `O=c1c(-c2ccc(O)cc2)coc2cc(O)ccc12` [daidzein], the “aromatase inhibition of naturally occurring isoflavones (in words)” value [1] is given as “either inactive or weak inhibitors”.
In the case of `O=c1c(-c2ccc(O)cc2)coc2cc(O)cc(O)c12` [genistein], the “aromatase inhibition of naturally occurring isoflavones (in words)” value [1] is given as “either inactive or weak inhibitors”.
For `COc1cc2c(=O)c(-c3ccc(O)cc3)coc2cc1O` [glycitein], the “aromatase inhibition of naturally occurring isoflavones (in words)” value [1] is listed as “either inactive or weak inhibitors”.
For `O=c1c(-c2ccccc2)coc2ccccc12` [isoflavone, 3-phenylbenzopyrone], the “aromatase inhibition of scaffold (in words)” value ([1]; ref 20b) is listed as “inactive”.
